{"data": "Experimental data collected from several papers", "target": "Tyrosine-protein kinase Tec (TEC, Homo sapiens, UniProt P42680)", "One construct used (P42680 1-631)": "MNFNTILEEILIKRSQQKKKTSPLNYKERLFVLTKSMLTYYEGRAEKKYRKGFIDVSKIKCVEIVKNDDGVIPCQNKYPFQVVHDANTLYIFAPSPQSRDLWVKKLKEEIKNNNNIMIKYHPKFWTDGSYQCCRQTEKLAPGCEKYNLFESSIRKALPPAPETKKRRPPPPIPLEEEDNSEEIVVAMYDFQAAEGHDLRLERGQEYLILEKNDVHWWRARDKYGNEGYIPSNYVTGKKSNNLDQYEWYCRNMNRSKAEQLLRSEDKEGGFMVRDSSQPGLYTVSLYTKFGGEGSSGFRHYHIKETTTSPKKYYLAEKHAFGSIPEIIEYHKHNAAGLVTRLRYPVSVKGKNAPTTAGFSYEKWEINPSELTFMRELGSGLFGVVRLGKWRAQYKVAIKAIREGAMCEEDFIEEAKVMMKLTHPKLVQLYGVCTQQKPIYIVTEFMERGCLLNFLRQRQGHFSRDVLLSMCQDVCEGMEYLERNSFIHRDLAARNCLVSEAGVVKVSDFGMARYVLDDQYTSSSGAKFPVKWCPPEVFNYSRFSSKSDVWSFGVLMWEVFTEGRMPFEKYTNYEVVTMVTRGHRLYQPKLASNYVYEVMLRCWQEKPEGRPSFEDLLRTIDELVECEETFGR", "note": "Compare with care: the assays were run in different laboratories."}
{"SMILES": "O=C(c1ccc(Nc2ncc(Cl)c(-c3cc4ccccc4s3)n2)cc1)N1CCC(N2CCCC2)CC1", "effect on": "binding", "method": "competition with immobilised ligand", "tested at": "1 µM", "remaining binding": "99%"}
{"SMILES": "CNC(=O)[C@@H]1CC[C@@H](n2c(-c3ccc4cnccc4c3)nc3ccc(C(=O)NCc4cccc(C(N)=O)c4)cc32)C1", "effect on": "binding", "method": "competition with immobilised ligand", "tested at": "1 µM", "remaining binding": "100%"}
{"SMILES": "CN(CCCC(F)(F)F)c1nccc(-c2cnn3ncccc23)n1", "effect on": "binding", "tested at": "1 µM", "remaining binding": "97%"}
{"SMILES": "CCC(=O)N[C@H]1CC[C@@H](C(=O)N(C)c2ccc(-c3nc4ccccc4o3)cc2)C1", "effect on": "cell-free assay", "method": "competition with immobilised ligand", "tested at": "1 µM", "remaining binding": "100%"}
{"SMILES": "FC(F)(F)Oc1cccc(-c2cnc3ccc(-c4ccncc4)nn23)c1", "effect on": "binding", "method": "competition with immobilised ligand", "tested at": "5 µM", "remaining binding": "99%"}
{"SMILES": "O=C(NCC1CCOCC1)c1n[nH]cc1NC(=O)c1c(F)cccc1F", "effect on": "binding", "method": "competition with immobilised ligand", "tested at": "1 µM", "remaining binding": "100%"}
{"SMILES": "Cc1cnn2ncc(-c3ccnc(N(C)C)n3)c2c1", "effect on": "binding", "tested at": "1 µM", "remaining binding": "100%"}
{"SMILES": "C[C@@]1(Cc2ccc(C#N)cc2)C(=O)N(c2cc(Cl)cc(Cl)c2)c2ncc(C(=O)NC3(c4nc(C5CCC5)no4)CC3)n21", "effect on": "cell-free assay", "method": "competition with immobilised ligand", "tested at": "1 µM", "remaining binding": "92%"}
{"SMILES": "CN(c1nccc(-c2cnn3ncccc23)n1)C1CC1", "effect on": "binding", "tested at": "1 µM", "remaining binding": "100%"}
{"SMILES": "CCN1CCN(Cc2ccc(C(=O)Nc3ccc(C)c(Oc4ccc5c(c4)CC(=O)N5)c3)cc2C(F)(F)F)CC1", "effect on": "binding", "method": "competition with immobilised ligand", "tested at": "1 µM", "remaining binding": "98%"}
{"SMILES": "c1cncc(-c2cccc(Nc3nccc(NC4CCCCC4)n3)c2)c1", "effect on": "binding", "method": "competition with immobilised ligand", "tested at": "10 µM", "remaining binding": "94%"}
{"SMILES": "O=C(NCCCN1CCOCC1)c1ccc(Nc2nccc(-c3cc4ccccc4s3)n2)cc1", "effect on": "binding", "method": "competition with immobilised ligand", "tested at": "1 µM", "remaining binding": "100%"}
{"SMILES": "CCCCN(CCCC)C(=O)CN1C[C@@H](c2cc(OC)c3c(c2)OCO3)[C@H](C(=O)O)[C@H]1CC(C)(C)CCC", "effect on": "cell-free assay", "method": "competition with immobilised ligand", "tested at": "1 µM", "remaining binding": "100%"}
{"SMILES": "COc1ncc2cc3ccccc3nc2c1C#N", "effect on": "binding", "method": "competition with immobilised ligand", "tested at": "5 µM", "remaining binding": "100%"}
{"SMILES": "O=C(Nc1cccnn1)N1CCC(=Cc2cccc(Oc3ccc(C(F)(F)F)cn3)c2)CC1", "effect on": "cell-free assay", "method": "competition with immobilised ligand", "tested at": "1 µM", "remaining binding": "100%"}
{"SMILES": "CN(C)c1ncc(F)c(-c2cnn3ncccc23)n1", "effect on": "binding", "tested at": "1 µM", "remaining binding": "100%"}
{"SMILES": "Cc1cnc(Nc2ccc(C(=O)N3CCC(N4CCCC4)CC3)cc2)nc1-c1cc2ccccc2s1", "effect on": "binding", "method": "competition with immobilised ligand", "tested at": "1 µM", "remaining binding": "100%"}
{"SMILES": "COc1ccc2c(O[C@@H]3C[C@H]4C(=O)N[C@]5(C(=O)O)CC5/C=C\\CCCCC[C@H](NC(=O)OC5CCCC5)C(=O)N4C3)cc(-c3csc(NC(=O)C(C)C)n3)nc2c1C (stereo partly drawn)", "effect on": "cell-free assay", "method": "competition with immobilised ligand", "tested at": "1 µM", "remaining binding": "100%"}
{"SMILES": "N[C@H]1CCN(c2nccc(-c3cnn4ncccc34)n2)C1", "effect on": "binding", "tested at": "1 µM", "remaining binding": "100%"}
{"SMILES": "C[C@@H]1CN(c2cc(-c3n[nH]c4ccc(OC5(C)CC5)cc34)ncn2)C[C@H](C)O1", "effect on": "cell-free assay", "method": "competition with immobilised ligand", "tested at": "0.1 µM", "remaining binding": "74%"}
{"SMILES": "CN(C)c1nccc(-c2cnc3ncccn23)n1", "effect on": "binding", "tested at": "1 µM", "remaining binding": "100%"}
